Key:
[1] = Acid dissociation constant was determined; format: ADME
[2] = tested on: Rattus norvegicus; assay: Compound was evaluated for the incidence of serotonin syndrome […] by intraperitoneal administration at the dose 16 mg/kg; 2/3; format: functional
Method in brief: (§1)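 Male Sprague–Dawley rats (200–300 g) were given the racemic hydrochloride salts intraperitoneally at 1–16 mg/kg, following the Sloviter protocol. A rat was scored positive only when forepaw padding, splayed hindlimbs, and head weaving or tremor were all present. Incidence is reported as responders/rats dosed, with […] rats per dose.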

[3] = tested on: Rattus norvegicus; assay: Compound was evaluated for the incidence of serotonin syndrome […] by intraperitoneal administration at the dose 4 mg/kg; 1/3; format: functional; method in brief: as §1
[4] = tested on: Rattus norvegicus; assay: Compound was evaluated for the incidence of serotonin syndrome […] by intraperitoneal administration at the dose 8 mg/kg; 0/3; format: functional; method in brief: as §1
[5] = tested on: Rattus norvegicus; assay: Compound was evaluated for the incidence of serotonin syndrome […] by intraperitoneal administration at the dose 2 mg/kg; 0/3; format: functional; method in brief: as §1
[6] = tested on: Rattus norvegicus; assay: Compound was evaluated for the incidence of serotonin syndrome […] by intraperitoneal administration at the dose 16 mg/kg; 3/3; format: functional; method in brief: as §1
[7] = tested on: Rattus norvegicus; assay: Compound was evaluated for the incidence of serotonin syndrome […] by intraperitoneal administration at the dose 8 mg/kg; 3/8; format: functional
[8] = tested on: Rattus norvegicus; assay: Compound was evaluated for the incidence of serotonin syndrome […] by intraperitoneal administration at the dose 4 mg/kg; 0/8; format: functional

Row | Compound | pKa [1] | Incidence [2] | Incidence [3] | Incidence [4] | Incidence [5] | Incidence [6] | Incidence [7] | Incidence [8]
1 | COc1cc(C)c(OC)c2c1CC(N)C=C2.Cl (stereo not given) | 8.93 | 2 | 1 | 0 | 0 |  |  | 
2 | COc1cc(C)c(OC)c2c1CC(N)CC2.Cl (stereo not given) |  |  |  |  | 0 | 3 | 3 | 0
3 | COc1cc(C2CC2N)c(OC)cc1C (stereo not given) | 8.11 |  |  |  |  |  |  | 
